Our source for the cytotoxicity values is ChEMBL document CHEMBL4513216, “Probing the Open Global Health Chemical Diversity Library for Multistage-Active Starting Points for Next-Generation Antimalarials” (ACS Infect Dis, 2020).

The nature of the series: Toxicity liver stage against HepG2, at 10uM. In kind it is cell-based. Also noted: test concentration 10 uM, cell line HepG2-A16-CD81EGFP. Conditions: human, HepG2-A16-CD81EGFP cells; read-out: INHIBITION
The gist of the method: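 Uninfected HepG2-A16-CD81EGFP cells, 3 × 10^3 per well, 1536-well, plated on prespotted compound at 10 μM final, parasite-free screening media added to match infected plates; puromycin 10 μM positive, DMSO 0.5% negative; run in parallel with 48 h PbLuc assay at 37 °C, 5% CO2; viability by CellTiter-Glo luminescence, normalized to controls.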
Consider `CCN1C(=O)CCCC12CCCN(C(=O)c1ccoc1)C2` (centres undefined), for which the cytotoxicity at 10 µM is -5.83%. Regarding `CC(C)C(=O)N1CC[C@@H]2[C@H](CC1)N(Cc1cccnc1)CCS2(=O)=O`, the cytotoxicity at 10 µM was -7.77%. Next, `Cc1cc(CC(C)NC2CCN(CC(C)C)CC2)[nH]n1` (centres undefined): -8.32%; `CN(Cc1ccc(Cl)s1)C(=O)COc1cccc(C(N)=O)c1`: -2.83%; `CC(C)Cn1ccnc1CNC(=O)NC(C)(C)c1nccs1`: -5.66%.

Turning to `NC(=O)c1nc(COc2ccc3c(c2)OCO3)no1`, the cytotoxicity at 10 µM came to 8.55%. Under `COc1cc(N2CCN(Cc3ccc(C)o3)C(CCO)C2)nc(N)n1` (centres undefined) stands 2.8%; under `CN(C)CC1CSCCCN1S(=O)(=O)Cc1ccc(C(F)(F)F)cc1` (centres undefined), -5.36%. Next, `CCCn1nc2c(cc1=O)CN(CC(=O)N(C)c1nccs1)CC2`: 1.25%; `O=C(NCCCn1cccn1)C1COCC(=O)N1Cc1ccccc1` (centres undefined): -8.57%. Under `CCn1cc(CN2C[C@@H]3CC[C@H]2CN(C(=O)c2ccncc2)C3)cn1` stands 10.2%; under `COCCN1CCC2(C1)c1ccccc1S(=O)(=O)N2C` (centres undefined), 11.4%; under `CCn1ccc(NC(=O)c2cc(C)on2)n1`, -2.23%. In the case of `CO[C@H]1CO[C@@]2(CCCN(C(=O)C3CC=CC3)C2)C1`, the cytotoxicity at 10 µM is -98.6%. Next, `CC(C)CCN(CCC(C)C)Cc1nc2c(cnn2C)c(=O)[nH]1`: -5.57%. Next, `O=C(Cn1cc(-c2ccccc2)ncc1=O)NC1CCCCC1`: -8.03%; `CCc1csc(C2CCCN(C(=O)c3ccc4[nH]nnc4c3)C2)n1` (centres undefined): -17.1%; `COc1ccc(CN(C)Cc2nc3c(cnn3C)c(=O)[nH]2)cc1OC`: 0.457%. As to `CN(C)S(=O)(=O)c1ccc(CN2CCCC2c2cccs2)o1` (centres undefined), the cytotoxicity at 10 µM is -3.31%. On to `CC(C)Cc1noc(CNc2cccc(-c3nnnn3C)c2)n1`, for which the cytotoxicity at 10 µM was 4.6%. Under `CN(CC(=O)Nc1nc2c(s1)CCC2)C(=O)c1cccs1` stands -10.3%; under `Cc1noc(NC(=O)c2ccc(F)cc2)n1`, -0.481%; under `Brc1cnc(NCc2ccccc2N2CCOCC2)nc1`, 1.3%. Under `CNC(=O)N1CCC(NC(=O)c2cnn(C)c2)CC1` stands -1.35%. Next, `CCN(CC1COc2ccccc2O1)C(=O)CCn1cncn1` (centres undefined): -9.21%; `CN(Cc1ccc(Cl)s1)C(=O)Cn1nc(-c2ccc(F)cc2)oc1=O`: -20.4%; `COc1ccccc1CCc1nc(CC2CCN(C)CC2)no1`: 7.71%. Consider `Cn1cc(C[C@H]2[C@H](O)CCN2Cc2ccc(F)cc2)cn1`, for which the cytotoxicity at 10 µM is -75.9%. Next, `Cn1ccnc1CN1CCOC(Cc2ccccc2)C1` (centres undefined): -0.479%. Next, `Cc1nc2sccn2c1CN(CCCN(C)C)Cc1ccccn1`: 3.38%. Under `NC(=O)C1CCN(CCCNC(=O)Nc2nncs2)CC1` stands -0.165%. Consider `CC(O)CN1CCN(C(=O)c2ccc(Br)o2)CC1` (centres undefined), for which the cytotoxicity at 10 µM is -8.6%. Next, `CCn1cc2c(n1)CN(S(=O)(=O)c1cn(C)cn1)CC2COC` (centres undefined): 5.41%; `CCOC(=O)C1CCCN(c2ccc(-c3nc(C)no3)cn2)C1` (centres undefined): -3.74%; `COc1cccc(OCCNS(=O)(=O)Cc2ccccc2)c1`: -15.7%.

For the compound `Cc1cccnc1CNCC1(O)CCCN(CC2CCC2)C1=O` (centres undefined), the cytotoxicity at 10 µM was -5.51%. Under `Cc1noc(C2CCCN(C(=O)CCNc3ncccn3)C2)n1` (centres undefined) stands -8.27%. For the compound `COc1ccc(N(C(=O)c2ccccn2)C(C)C)cc1F`, the cytotoxicity at 10 µM was -1.26%.

Consider `O=C(NCc1cccnc1)NC1CCCN(c2ncccn2)C1` (centres undefined), for which the cytotoxicity at 10 µM is -2.5%. Under `CNC(=O)CN1CCCC12CCN(C(=O)c1ccsc1)CC2` stands 4.87%; under `Cc1c(-c2cc(C(=O)N3CCc4ncc(Cl)cc4C3)on2)cnn1C`, -3.07%; under `O=C(COC[C@]12COC[C@H]1CN(C1CCC1)C2)N1CCCC1`, -102%.

`Fc1ccc(C2CN(c3ncnc4[nH]ncc34)CCO2)cc1` (centres undefined): the cytotoxicity at 10 µM worked out at 27.1%. Turning to `O=C(COc1ccc2c(c1)CCC2)NS(=O)(=O)c1cccnc1`, the cytotoxicity at 10 µM is -4.63%.

Regarding `CNC(=O)C(NC(=O)c1c(C)noc1C)c1ccc(F)c(F)c1` (centres undefined), the cytotoxicity at 10 µM is -18.3%. Next, `O=C(CC1CCCC1)N1CCC2(CC1)[C@H](O)C[C@@H]2O`: 2.3%; `CN(Cc1ccoc1)C(=O)C1CC(=O)N(Cc2ccncc2)C1` (centres undefined): -0.766%; `CC1CN(CC(=O)Nc2cccnc2)CCN1c1nccs1` (centres undefined): -3.59%. Next, `CC1CCCN(Cc2ccc(CNC(=O)NCc3ccncc3)cc2)C1` (centres undefined): 4.64%; `COc1cc(-c2ccc(F)c3c2OC(CN)C3)cc(OC)c1OC` (centres undefined): 1.35%. Next, `CCCc1cc(C(=O)N2C[C@H]3CC=C(C)C[C@H]3C2)ccn1`: 0.782%; `O=C(C1CCOC1)N1CCC2(CC1)COC2` (centres undefined): 3.06%; `Cc1nc(C)c(C(=O)N2CCc3nc4c(C)csc4c(=O)n3CC2)s1`: 4.11%. Regarding `COc1cccc(CNC(=O)c2nc3c(o2)CN(C(=O)N(C)C)C3)c1`, the cytotoxicity at 10 µM is -1.68%. Next, `O=C(c1cnccn1)N1C[C@H]2CC[C@@H](C1)N(C(=O)Cc1ccsc1)C2`: -13.3%. As for `N#CC1(c2ccccc2)CCN(C(=O)CN2C(=O)CCNC2=O)CC1`, the cytotoxicity at 10 µM worked out at 0.172%. Under `CN1C(=O)CCC12CCCN(C(=O)c1ccoc1)C2` (centres undefined) stands 2.65%; under `CNC(=O)c1cccc(NC(=O)NC(C)c2cc(C)oc2C)c1C` (centres undefined), -9.26%. Next, `COCCN1C(=O)CCC12CCCN(c1ncc(F)cn1)CC2` (centres undefined): -8.92%; `OC1(CN2CCCCC2)CCN(c2cccc(C(F)(F)F)n2)C1` (centres undefined): -10.4%. Under `O=C(Cc1ccncc1)N1C[C@H]2CC[C@@H](C1)N(Cc1ccccc1)C2=O` stands 5.79%; under `CN1CCN(CCn2cnc3c(F)cccc3c2=O)CC1`, -1.67%; under `Cc1ncsc1CCC(=O)N(C)Cc1nc2ccccc2n1C`, -143%. As to `CCOCCC(=O)N(C)Cc1noc(C(C)C)n1`, the cytotoxicity at 10 µM is 6.13%. Next, `N#Cc1cccc(N2CCOCC3(CCCN(C(=O)NC4CC4)C3)C2)c1` (centres undefined): 14.1%; `O=C(c1ccsc1)N1CC(c2nc(-c3ccc[nH]c3=O)no2)C1`: -7.39%; `c1cncc(-c2ccc3c(c2)C2(CC3)CCN(c3nncs3)CC2)c1`: 13.1%. Turning to `Cc1cc(CNC(=O)N2CCN(c3ccc(Cl)cn3)CC2)c(C)o1`, the cytotoxicity at 10 µM worked out at 13.9%. With `COc1cc(N2CCCC(c3nccn3Cc3cccnc3)C2)ncn1` (centres undefined), the cytotoxicity at 10 µM is -1.86%.

As for `CCN(CC)C(CNCc1cc(F)cc(F)c1)c1ccco1` (centres undefined), the cytotoxicity at 10 µM stood at 5.44%. As for `COc1ccccc1-c1noc(CCC(=O)NC(C)Cn2cccn2)n1` (centres undefined), the cytotoxicity at 10 µM is 5.67%.

For the compound `CC(C)Sc1nnc(CCNC(=O)OC(C)(C)C)o1`, the cytotoxicity at 10 µM came to 14.3%. Under `CC(C(=O)N1CCCN(c2ccc(C#N)cc2)CC1)n1ccnc1` (centres undefined) stands -9.75%; under `Cc1nnc2n1CCN(C(=O)COCCOc1ccccc1)C2`, 0.529%; under `O=C(NCCCN1CCOCC1)c1ccn(-c2ccc3ccccn23)n1`, 5.17%. With `Cc1cc(CN2CCCC(Cn3cncn3)C2)on1` (centres undefined), the cytotoxicity at 10 µM is -25.2%. Under `CSC1(CNc2ccc(Br)cn2)CCOCC1` stands -9.99%; under `CCCN1CCN(Cc2cc3cc(OCC)ccc3[nH]c2=O)CC1`, -9.91%; under `NC(=O)NC(=O)CCN1CCN(CC2CC2)c2ccccc21`, 17.9%. Next, `OCc1ccc(CN(CCCn2ccnc2)Cc2cccnc2)o1`: -6.75%. Regarding `COC(=O)CCCNC(=O)COc1ccccc1C(F)(F)F`, the cytotoxicity at 10 µM is -0.969%. Next, `CCCN1CCCn2c(nc(CNC(=O)c3cnoc3C)cc2=O)C1`: 2.32%; `CN(C)c1ccc(CC2CCN(c3cnccn3)CC2)nn1`: 2.29%; `COc1ccc(C)cc1C1(CNc2cncc(Cl)n2)CCOCC1`: 7.07%. For the compound `CCc1nc(CN2CCCN(CC(=O)Nc3cccnc3)CC2)no1`, the cytotoxicity at 10 µM is -17.4%.

Consider `Cc1ccc(-c2n[nH]cc2CNCC2CCc3nnc(C)n3C2)cc1` (centres undefined), for which the cytotoxicity at 10 µM is -8.35%. Under `CCOc1ccccc1CNC(=O)N1CCC(n2cncn2)CC1` stands -0.819%; under `CCc1cnc(C)nc1NCCNc1nc(C)cc(=O)[nH]1`, -9.01%; under `c1cnn(CC2CN(Cc3nc(C4CC4)no3)CCO2)c1` (centres undefined), -27.6%. Under `Cc1cc(CN2CCC(C3CCN(Cc4cccnc4)CC3)C2)[nH]n1` (centres undefined) stands 11%; under `COc1cc(CNCCn2cc(C)cn2)c2c(c1)CC(C)O2` (centres undefined), 19.1%; under `COC(=O)N1CCCC(C(=O)Nc2nc(C)c(SC)s2)C1` (centres undefined), 11.1%.

As for `CN(C)S(=O)(=O)c1ccc(CNC(=O)C2CC2)cc1`, the cytotoxicity at 10 µM was found to be 7.04%. For `NC(=O)c1ccc(N2CCCCC2)c(NC(=O)c2cc(Br)ccc2F)c1`, the cytotoxicity at 10 µM is -12.9%. `N#CCSCC(=O)NCC1CCCCC1`: the cytotoxicity at 10 µM was 8.32%. Take `COc1cc(C(=O)NC(C)c2cccs2)cc2c1OCCO2` (centres undefined): the cytotoxicity at 10 µM was -18.2%. Under `CCOc1ccccc1C1CCCN1` (centres undefined) stands -14.1%; under `COCC(=O)N1CCCC(Cc2cnc(-c3c(C)n[nH]c3C)cn2)C1` (centres undefined), -4.51%. Next, `N#Cc1cccnc1NCCNC(=O)N1CCN2CCCCC2C1` (centres undefined): 0.242%.
